Numbering of substitutions follows the chain as printed. ≈ marks a conversion by molar mass, not a printed value. Calls of active or inactive are those of the source. No cut-off for these calls is given here.

For assay [1], the system named is Streptococcus pyogenes. Nature of the assay: Antimicrobial activity against Streptococcus pyogenes Strep A ATCC 19615 incubated for 24 hrs by broth microdilution method. Type of assay: functional. The following applies: Strep A ATCC 19615, 24 h. The method, boiled down:
(§1)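 CLSI broth microdilution. Log-phase bacteria at 10⁵ CFU/mL were exposed to 2-fold serial dilutions (64 to 0.016 μg/mL) in cation-adjusted Mueller-Hinton broth, 5% defibrinated sheep blood added for Streptococcus. Incubated aerobically 24 h at 37 °C. Growth read as OD600; MIC taken as the lowest concentration giving 90% growth inhibition.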
Background: Broth dilution looks for growth in wells or tubes with falling amounts of substance.

Assay [2] deals with T1, Cell division protein FtsZ (Staphylococcus aureus), P0A031 [G196A].
T1 sequence (whole entry): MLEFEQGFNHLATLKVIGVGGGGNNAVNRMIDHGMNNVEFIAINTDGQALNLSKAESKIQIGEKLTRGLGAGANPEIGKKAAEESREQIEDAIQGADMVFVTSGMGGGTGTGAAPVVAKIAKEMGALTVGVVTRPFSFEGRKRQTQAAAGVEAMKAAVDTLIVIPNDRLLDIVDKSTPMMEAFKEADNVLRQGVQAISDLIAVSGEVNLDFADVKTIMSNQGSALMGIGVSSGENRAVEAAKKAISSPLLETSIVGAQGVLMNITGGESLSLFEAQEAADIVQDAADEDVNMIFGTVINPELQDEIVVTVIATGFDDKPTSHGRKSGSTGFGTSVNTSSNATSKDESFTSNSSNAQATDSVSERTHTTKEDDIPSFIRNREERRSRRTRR
In words: Binding affinity to Staphylococcus aureus FtsZ G196A mutant self-polymerization at 10 ug/mL by microtiter plate-based light scattering assay.

For assay [3], the system named is Staphylococcus aureus. In words: Potency index, ratio of erythromycin to compound bactericidal effect in methicillin-sensitive Staphylococcus aureus 8325-4 at 8 times MIC by time kill study. Type of assay: functional.
For assay [4], the system named is T2, Cell division protein FtsZ (Staphylococcus aureus), P0A031 [I228R].
T2 sequence (whole entry): T1 sequence (whole entry) with A196G, I228R
Nature of the assay: Binding affinity to Staphylococcus aureus FtsZ I228R mutant self-polymerization at 10 ug/mL by microtiter plate-based light scattering assay.

Assay [5] has as its system T3, Cell division protein FtsZ (Staphylococcus aureus), P0A031 [E185A].
T3 sequence (whole entry): T1 sequence (whole entry) with E185A, A196G
Nature of the assay: Binding affinity to Staphylococcus aureus FtsZ E185A mutant self-polymerization at 20 ug/mL by microtiter plate-based light scattering assay.

Assay [6] deals with Streptococcus agalactiae. In words: Antimicrobial activity against Streptococcus agalactiae Strep B ATCC 12386 incubated for 24 hrs by broth microdilution method. The following applies: Strep B ATCC 12386, 24 h. The assay is classed as functional. In outline:
as §1

In assay [7] the target is T4, Cell division protein FtsZ (Staphylococcus aureus) (UniProt P0A031).
T4 sequence (whole entry): T1 sequence (whole entry) with A196G
In words: Stimulation of Staphylococcus aureus FtsZ assembly and bundling at 20 ug/mL by transmission electron microscopy. In outline:
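SaFtsZ polymerized with 20 μg/mL compound under light-scattering assay conditions (10 μM protein, 1 mM GTP, 1 mM CaCl2, pH 7.4). Reaction diluted 1:10 in polymerization buffer, applied to glow-discharged Formvar/carbon grids, negatively stained with 1% phosphotungstic acid for 1 min, and imaged by TEM at 80 kV.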

In assay [8] the test system is Enterococcus faecalis. In words: Binding affinity to Enterococcus faecalis FtsZ at 40 um by fluorescence anisotropy BoGTPgammaS competition assay. The method, boiled down: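 Competition with fluorescent BoGTPγS. BoGTPγS (1 μM final) was mixed with 5 μM FtsZ and compound or unlabeled GTP at 0–40 μM. Buffer was 50 mM Tris·HCl pH 7.4, 50 mM KCl, 2 mM magnesium acetate. After 5 min at 25 °C, anisotropy was read at excitation 488 nm and emission 510 nm, in triplicate and averaged.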
Background: Polarisation of emitted light reports the rotation of a fluorescent probe.

Assay [9] deals with T4, Cell division protein FtsZ (Staphylococcus aureus). In words: Stimulation of Staphylococcus aureus FtsZ self-polymerization by microtiter plate-based light scattering assay.
In assay [10] the target is Cell division protein FtsZ (Staphylococcus aureus, UniProt P0A031, I228R). Nature of the assay: Binding affinity to Staphylococcus aureus FtsZ I228R mutant expressed in Escherichia coli BL21 (DE3) at 25 degC by fluorescence anisotropy assay. The method, boiled down: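 Purified SaFtsZ mutant protein (0–25 μM) mixed with 5 μM compound in 50 mM Tris·HCl pH 7.4, 50 mM KCl, 2 mM magnesium acetate. After 5 min at 25 °C, steady-state fluorescence anisotropy read at excitation 245 / emission 318 nm, G-factor corrected, triplicate. Kd from nonlinear least-squares fit.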

For assay [11], the system named is Staphylococcus aureus. Nature of the assay: Potency index, ratio of vancomycin to compound bactericidal effect in methicillin-sensitive Staphylococcus aureus 8325-4 at 8 times MIC by time kill study. Type of assay: functional.
Assay [12] can be described thus: Selectivity index, ratio of Kd for Enterococcus faecalis FtsZ to Kd for Staphylococcus aureus FtsZ. In outline: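 Buffer was 50 mM Tris·HCl pH 7.4, 50 mM KCl, 2 mM magnesium acetate. Kd came from nonlinear least-squares fits, and the index is the ratio of the two Kd values.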

Turning to `CC(C)(C)c1ccc(-c2cccc(CNC(=N)N)c2)cc1`, the values for the MIC in [1] and in assay [6] were 2 µg/mL (≈ 7.11 µM) and 16 µg/mL (≈ 56.9 µM), respectively. Also, the result in assay [2], in assay [4] and in assay [7] was Active. The results for the Ratio in [3], in assay [11] and in assay [12] were above 1000, 100 and 6, respectively. The result in assay [5] and in [8] was inactive. Also, in assay [9], the Activity result was “Dose-dependent effect”. Besides, the Kd (commonly the free concentration of one partner at which half of the binding sites on the other are occupied at equilibrium, for simple one-to-one binding) in [10] stood at 32.9 µM.

Source of the values: ChEMBL document CHEMBL2176974, “A bactericidal guanidinomethyl biaryl that alters the dynamics of bacterial FtsZ polymerization” (J Med Chem, 2012).
